Results taken from ChEMBL document CHEMBL4406825, “Design, synthesis and preliminary bioactivity evaluations of 8-hydroxyquinoline derivatives as matrix metalloproteinase (MMP) inhibitors” (Eur J Med Chem, 2019).
Active and inactive are the calls of the source. No cut-off for these calls is given here.

What was measured:
A549 [1] = test: Induction of apoptosis in human A549 cells assessed as viable cells at 5 uM incubated for 48 hrs by annexin V FITC and propidium iodide based flow cytometry (reference value: 94.7 %); format: functional; conditions: A549, 48 h, read-out: Activity
Summary of the method: (§1)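 A549 cells (1×10^5 cells/mL) treated 48 h at 0, 1, 5 or 10 µM; harvested, washed in cold PBS, resuspended in binding buffer with annexin V-FITC and PI, 15 min at room temperature in the dark, then analysed by flow cytometry.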

A549 [2] = test: Induction of apoptosis in human A549 cells assessed as late apoptotic cells at 5 uM incubated for 48 hrs by annexin V FITC and propidium iodide based flow cytometry (reference value: 3.11 %); format: functional; summary of the method: as §1
A549 [3] = test: Induction of apoptosis in human A549 cells assessed as early apoptotic cells at 10 uM incubated for 48 hrs by annexin V FITC and propidium iodide based flow cytometry (reference value: 2.15 %); format: functional; summary of the method: as §1
HUVEC [4] = test: Cytotoxicity against HUVEC assessed as reduction in cell viability incubated for 48 hrs by MTT assay; format: cell-based; conditions: Homo sapiens
Summary of the method: (§2)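 Cells grown in RPMI1640 with 10% FBS at 37°C, 5% CO2; seeded at 4000-5000 cells/well for 8 h, then exposed to a range of compound concentrations for 48 h. MTT added for 4 h, formazan dissolved in DMSO, absorbance at 570 nm; IC50 calculated from inhibition ratios.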

A549 [5] = test: Down regulation of MMP9 expression in human A549 cells incubated for 24 hrs by Western blot analysis; format: functional, cell-based
Summary of the method: (§3)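 A549 cells treated 24 h at 1, 5 and 10 µM; lysates run on SDS-PAGE, transferred to PVDF, blocked in 10% dry milk/TBST, probed with rabbit anti-MMP-2, anti-MMP-9 or anti-GAPDH, then secondary antibodies and imaged.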

PC-3 = test: Antiproliferative activity against human PC3 cells assessed as reduction in cell viability incubated for 48 hrs by MTT assay; format: functional, cell-based; conditions: PC-3, 48 h; summary of the method: as §2
A549 [6] = test: Antiproliferative activity against human A549 cells assessed as reduction in cell viability incubated for 48 hrs by MTT assay; format: functional, cell-based; conditions: A549, 48 h; summary of the method: as §2
[7] = target: T1, 72 kDa type IV collagenase (Homo sapiens, UniProt P08253); test: Inhibition of recombinant human MMP2 using thiopeptide as substrate preincubated for 30 mins followed by substrate addition and measured every mins for 20 min by colorimetric assay
Target sequence in this assay (P08253 whole entry): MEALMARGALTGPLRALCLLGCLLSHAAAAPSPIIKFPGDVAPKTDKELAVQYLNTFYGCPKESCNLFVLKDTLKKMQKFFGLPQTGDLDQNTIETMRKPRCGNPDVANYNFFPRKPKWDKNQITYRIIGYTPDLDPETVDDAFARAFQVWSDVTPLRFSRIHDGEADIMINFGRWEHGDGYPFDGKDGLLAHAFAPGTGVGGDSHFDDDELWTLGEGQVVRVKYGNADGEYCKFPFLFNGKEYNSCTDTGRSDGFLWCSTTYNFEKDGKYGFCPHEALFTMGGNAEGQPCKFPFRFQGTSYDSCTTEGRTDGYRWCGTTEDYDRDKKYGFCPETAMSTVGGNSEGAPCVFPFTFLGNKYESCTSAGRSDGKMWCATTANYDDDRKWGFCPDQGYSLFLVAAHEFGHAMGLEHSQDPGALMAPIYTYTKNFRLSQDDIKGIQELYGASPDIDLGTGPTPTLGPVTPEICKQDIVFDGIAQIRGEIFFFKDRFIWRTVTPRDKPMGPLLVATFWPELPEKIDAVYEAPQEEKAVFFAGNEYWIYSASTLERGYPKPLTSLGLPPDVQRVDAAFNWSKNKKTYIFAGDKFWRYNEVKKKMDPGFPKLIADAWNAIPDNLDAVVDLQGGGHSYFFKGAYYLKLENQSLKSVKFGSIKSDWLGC

A549 [8] = test: Induction of apoptosis in human A549 cells assessed as early apoptotic cells at 1 uM incubated for 48 hrs by annexin V FITC and propidium iodide based flow cytometry (reference value: 2.15 %); format: functional; summary of the method: as §1
A549 [9] = test: Induction of apoptosis in human A549 cells assessed as viable cells at 1 uM incubated for 48 hrs by annexin V FITC and propidium iodide based flow cytometry (reference value: 94.7 %); format: functional; conditions: A549, 48 h, read-out: Activity; summary of the method: as §1
[10] = target: T1, 72 kDa type IV collagenase; test: Inhibition of recombinant human MMP2 at 10 uM using thiopeptide as substrate preincubated for 30 mins followed by substrate addition and measured every min for 20 mins by colorimetric assay relative to control
Summary of the method: (§4)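 Colorimetric kit assay: human recombinant enzyme plus inhibitor in assay buffer for 30 min at 37 °C, then chromogenic MMP substrate added; A412 recorded each minute over 20 min. Enzyme-free blanks and inhibitor-free controls included.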
Target sequence in this assay (P08253 110-660 limits assumed): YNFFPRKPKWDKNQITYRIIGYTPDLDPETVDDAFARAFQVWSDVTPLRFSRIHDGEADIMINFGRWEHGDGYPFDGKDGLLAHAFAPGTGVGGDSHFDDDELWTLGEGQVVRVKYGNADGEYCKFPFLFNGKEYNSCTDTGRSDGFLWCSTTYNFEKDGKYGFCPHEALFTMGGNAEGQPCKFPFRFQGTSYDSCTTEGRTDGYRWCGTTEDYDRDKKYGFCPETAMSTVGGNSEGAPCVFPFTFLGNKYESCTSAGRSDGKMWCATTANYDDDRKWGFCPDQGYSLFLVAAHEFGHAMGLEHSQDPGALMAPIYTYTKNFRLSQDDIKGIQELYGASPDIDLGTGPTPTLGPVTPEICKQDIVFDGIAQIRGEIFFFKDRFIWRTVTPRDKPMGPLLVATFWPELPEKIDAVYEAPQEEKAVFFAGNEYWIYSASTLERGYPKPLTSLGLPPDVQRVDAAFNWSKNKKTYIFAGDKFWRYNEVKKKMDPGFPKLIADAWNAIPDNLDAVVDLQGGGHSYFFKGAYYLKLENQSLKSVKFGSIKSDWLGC

A549 [11] = test: Induction of apoptosis in human A549 cells assessed as necrotic cells at 10 uM incubated for 48 hrs by annexin V FITC and propidium iodide based flow cytometry (reference value: 0.02 %); format: functional; summary of the method: as §1
[12] = target: T2, Matrix metalloproteinase-9 (Homo sapiens, UniProt P14780); test: Inhibition of recombinant human MMP9 using thiopeptide as substrate preincubated for 30 mins followed by substrate addition and measured every min for 20 mins by colorimetric assay
T2 sequence (P14780 whole entry): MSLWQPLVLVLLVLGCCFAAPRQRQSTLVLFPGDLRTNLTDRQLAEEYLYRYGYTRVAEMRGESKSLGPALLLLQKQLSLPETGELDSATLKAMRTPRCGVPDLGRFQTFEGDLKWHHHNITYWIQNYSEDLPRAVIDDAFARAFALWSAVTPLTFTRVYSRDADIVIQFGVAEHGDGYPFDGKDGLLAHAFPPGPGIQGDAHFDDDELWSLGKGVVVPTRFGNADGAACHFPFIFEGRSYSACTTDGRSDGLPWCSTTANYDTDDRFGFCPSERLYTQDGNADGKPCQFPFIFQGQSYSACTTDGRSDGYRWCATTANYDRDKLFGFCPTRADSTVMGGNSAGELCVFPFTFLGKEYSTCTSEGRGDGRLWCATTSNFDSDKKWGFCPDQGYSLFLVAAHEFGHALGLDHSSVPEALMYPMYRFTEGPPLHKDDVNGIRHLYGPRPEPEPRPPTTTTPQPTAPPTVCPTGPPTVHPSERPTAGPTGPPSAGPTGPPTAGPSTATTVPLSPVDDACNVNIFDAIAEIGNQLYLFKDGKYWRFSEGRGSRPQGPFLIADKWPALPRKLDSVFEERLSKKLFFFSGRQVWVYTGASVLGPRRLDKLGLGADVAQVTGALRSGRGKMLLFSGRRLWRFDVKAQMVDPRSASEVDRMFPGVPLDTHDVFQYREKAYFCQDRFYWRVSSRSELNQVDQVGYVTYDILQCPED

[13] = target: T2, Matrix metalloproteinase-9; test: Inhibition of recombinant human MMP9 at 10 uM using thiopeptide as substrate preincubated for 30 mins followed by substrate addition and measured every min for 20 mins by colorimetric assay relative to control; summary of the method: as §4
A549 [14] = test: Down regulation of MMP2 expression in human A549 cells incubated for 24 hrs by Western blot analysis; format: functional, cell-based; summary of the method: as §3
A549 [15] = test: Induction of apoptosis in human A549 cells assessed as necrotic cells at 5 uM incubated for 48 hrs by annexin V FITC and propidium iodide based flow cytometry (reference value: 0.02 %); format: functional; summary of the method: as §1
KG-1 = test: Antiproliferative activity against human KG1 cells assessed as reduction in cell viability incubated for 48 hrs by MTT assay; format: functional, cell-based; conditions: KG-1, 48 h; summary of the method: as §2
[16] = target: T2, Matrix metalloproteinase-9; test: Inhibition of MMP9 in human A549 cells assessed as decrease in gelatin digestion incubated for 24 hrs by coomassie brilliant blue staining-based zymographic assay; format: cell-based
Summary of the method: (§5)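 A549 cells treated 24 h at 1, 5, 10 µM; culture supernatants electrophoresed on gelatin-containing SDS-PAGE, gels washed three times in 0.25% triton, then incubated 48 h at 37°C in 50 mM Tris-HCl pH 7.5 with 0.15 M NaCl, 5 mM CaCl2, 0.05% NaN3 to reveal gelatinolytic activity.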

A549 [17] = test: Inhibition of cell migration in human A549 cells incubated for 24 hrs by crystal violet staining based transwell migration assay; format: functional
Summary of the method: (§6)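 A549 cells pretreated 24 h with compound (1, 5, 10 µM), harvested into serum-free RPMI1640; 30,000 cells placed in upper transwell chamber, lower chamber RPMI1640 + 10% FBS as chemoattractant. Migration 24 h at 37°C, 5% CO2; cells fixed MeOH/acetic acid (3:1), upper side wiped, underside stained 0.1% crystal violet and counted. Three repeats, mean ± SEM.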

A549 [18] = test: Induction of apoptosis in human A549 cells assessed as late apoptotic cells at 10 uM incubated for 48 hrs by annexin V FITC and propidium iodide based flow cytometry (reference value: 3.11 %); format: functional; summary of the method: as §1
[19] = target: T1, 72 kDa type IV collagenase; test: Inhibition of MMP2 in human A549 cells assessed as decrease in gelatin digestion incubated for 24 hrs by coomassie brilliant blue staining-based zymographic assay; format: cell-based; summary of the method: as §5
Target sequence in this assay (P08253 110-660 limits assumed): as the sequence (P08253 110-660 limits assumed) above

HL-60 = test: Antiproliferative activity against human HL60 cells assessed as reduction in cell viability incubated for 48 hrs by MTT assay; format: functional, cell-based; conditions: HL-60, 48 h; summary of the method: as §2
A549 [20] = test: Induction of apoptosis in human A549 cells assessed as late apoptotic cells at 1 uM incubated for 48 hrs by annexin V FITC and propidium iodide based flow cytometry (reference value: 3.11 %); format: functional; summary of the method: as §1
A549 [21] = test: Induction of apoptosis in human A549 cells assessed as early apoptotic cells at 5 uM incubated for 48 hrs by annexin V FITC and propidium iodide based flow cytometry (reference value: 2.15 %); format: functional; summary of the method: as §1
K562 = test: Antiproliferative activity against human K562 cells assessed as reduction in cell viability incubated for 48 hrs by MTT assay; format: functional, cell-based; conditions: K562, 48 h; summary of the method: as §2
A549 [22] = test: Induction of apoptosis in human A549 cells assessed as viable cells at 10 uM incubated for 48 hrs by annexin V FITC and propidium iodide based flow cytometry (reference value: 94.7 %); format: functional; conditions: A549, 48 h, read-out: Activity; summary of the method: as §1
A549 [23] = test: Inhibition of cell invasion in human A549 cells incubated for 24 hrs by crystal violet staining based matrigel migration assay; format: functional
Summary of the method: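 As the migration setup but membrane precoated with matrigel (1:10 diluted) for 2 h at 37°C: A549 pretreated 24 h at 1, 5, 10 µM, 30,000 cells in serum-free medium above, 10% FBS below, 24 h, then fixing, 0.1% crystal violet staining and counting. Three repeats, mean ± SEM.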

MCF7 = test: Antiproliferative activity against human MCF7 cells assessed as reduction in cell viability incubated for 48 hrs by MTT assay; format: functional, cell-based; conditions: MCF7, 48 h; summary of the method: as §2
HUVEC [24] = test: Antiangiogenic activity in HUVEC assessed as inhibition of tuber formation at 10 uM incubated for 24 hrs by matrigel-based inverted microscopy; format: functional, cell-based; conditions: Homo sapiens
Summary of the method: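 HUVEC treated with compound for 24 h in serum-free RPMI1640, harvested and layered onto undiluted matrigel polymerized 2 h at 37°C; after 6 h cell organization examined by inverted microscope, with mesh number counted as the angiogenesis read-out. Tested at 10 µM.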

A549 [25] = test: Induction of apoptosis in human A549 cells assessed as necrotic cells at 1 uM incubated for 48 hrs by annexin V FITC and propidium iodide based flow cytometry (reference value: 0.02 %); format: functional; summary of the method: as §1
[26] = target: T2, Matrix metalloproteinase-9; test: Inhibition of recombinant human MMP9 at 50 uM using thiopeptide as substrate preincubated for 30 mins followed by substrate addition and measured every min for 20 mins by colorimetric assay relative to control
[27] = target: T2, Matrix metalloproteinase-9; test: Inhibition of recombinant human MMP9 at 25 uM using thiopeptide as substrate preincubated for 30 mins followed by substrate addition and measured every min for 20 mins by colorimetric assay relative to control
[28] = target: MMP-2/MMP-9 (Homo sapiens) (UniProt P08253+P14780); test: Selectivity ratio of IC50 for inhibition of recombinant human MMP9 to IC50 for inhibition of recombinant human MMP2
A549 [29] = test: Inhibition of cell migration in human A549 cells at 1 to 10 uM incubated for 24 hrs by crystal violet staining based transwell migration assay; format: functional; summary of the method: as §6

Row | IC50 (PC-3) [µM] | IC50 (A549 [6]) [µM] | IC50 [7] [µM] | inhibition [10] [%] | IC50 [12] [nM] | inhibition [13] [%] | inhibition [16] | inhibition [19] | SMILES | viability at 5 µM (A549 [1]) [%] | Activity (A549 [2]) [%] | Activity (A549 [3]) [%] | IC50 (HUVEC [4]) [µM] | Activity (A549 [5]) | Activity (A549 [8]) [%] | viability at 1 µM (A549 [9]) [%] | Activity (A549 [11]) [%] | Activity (A549 [14]) | Activity (A549 [15]) [%] | IC50 (KG-1) [nM] | Activity (A549 [18]) [%] | also measured
1 | 8.3 | 11 | 0.7 | 100 | 660 | 100 | Dose-dependent effect | Dose-dependent effect | O=C(CCCCCNCc1cc(Cl)c2cccnc2c1O)Nc1ccccc1 | 73.1 | 9.75 | 21 | > 50 | Dose-dependent effect | 16.4 | 75.8 | 0.14 | Dose-dependent effect | 0.029 | 2300 | 6.54 | inhibition (A549 [17]): Dose-dependent effect; IC50 (HL-60): 1800 nM; Activity (A549 [20]): 7.81%; Activity (A549 [21]): 17.1%; IC50 (K562): 2300 nM; viability at 10 µM (A549 [22]): 72.3%; inhibition (A549 [23]): Dose-dependent effect; IC50 (MCF7): 4.6 µM; inhibition (HUVEC [24]): Active; Activity (A549 [25]): 0.031%
2 |  |  | 6.2 | 59.5 | > 10000 | 35.3 |  |  | CN(CCCCCC(=O)Nc1ccc(O)c2ncccc12)c1ccccc1 |  |  |  |  |  |  |  |  |  |  |  |  | inhibition [26]: 26%; inhibition [27]: 22%; Ratio IC50 [28]: > 7
3 |  |  | 7.5 | 57.5 | > 10000 | 22.2 |  |  | CN(CCCCC(=O)Nc1ccc(O)c2ncccc12)c1ccccc1 |  |  |  |  |  |  |  |  |  |  |  |  | inhibition [26]: 35%; inhibition [27]: 15%; Ratio IC50 [28]: > 7
4 | 22 | 6.4 | 0.81 | 68.8 | 1300 | 100 | Dose-dependent effect | Dose-dependent effect | Cc1[nH]c2ccccc2c1CCNC(=O)CCCNCc1cc(Cl)c2cccnc2c1O | 64.4 | 6.17 | 32.5 | > 50 | Dose-dependent effect | 16 | 74.9 | 0.46 | Dose-dependent effect | 0.027 | 690 | 4.97 | IC50 (HL-60): 4000 nM; inhibition (A549 [29]): Active; Activity (A549 [20]): 9.15%; Activity (A549 [21]): 29.4%; IC50 (K562): 1800 nM; viability at 10 µM (A549 [22]): 62.5%; inhibition (A549 [23]): Dose-dependent effect; IC50 (MCF7): 7.8 µM; inhibition (HUVEC [24]): Active; Activity (A549 [25]): 0%
